# Laboratory results from ChEMBL document CHEMBL1154253, “Synthesis and serotonin transporter activity of sulphur-substituted alpha-alkyl phenethylamines as a new class of anticancer agents” (Eur J Med Chem, 2009).
# Activity calls are given as the source filed them. The calls are words filed in the database; no cut-off is given here.
# How the values were obtained:
# [1] = molecular target: T1, Sodium-dependent serotonin transporter (Rattus norvegicus, UniProt P31652); assay: Inhibition of [3H]5-HT reuptake at rat SERT expressed in HEK293 cells after 2 mins by liquid scintillation counting; type: cell-based
# HEK293 [2] = assay: Cytotoxicity against human HEK293 cells after 48 hrs by neutral red assay; type: cell-based; settings: HEK293, 48 h
# Procedure, shortened: (§1)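 Neutral Red uptake: 5 × 10⁴ cells/well grown 24–36 h to sub-confluence, then treated 48 h. Cells incubated 3 ± 1 h with NR dye, washed and solubilised in 50% ethanol–1% acetic acid, and absorbance read at 540 nm (690 nm background). Viability given as % of vehicle-treated cells. pEC50 obtained by sigmoidal regression (Hill slope 1) using 4 concentrations in triplicate on two independent days. SERT-line values compared with parental HEK293 by two-way ANOVA with Bonferroni test. Sodium azide 30 mM and Triton-X 2% as positive controls.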
# SH-SY5Y = assay: Cytotoxicity against human SH-SY5Y cells after 48 hrs by neutral red assay; type: functional, cell-based
# DG-75 [3] = assay: Antiproliferative activity against human DG75 cells after 24 to 72 hrs by alamar blue assay; type: functional, cell-based
# Procedure, shortened: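 Cells seeded at 1–5 × 10⁴ per well and exposed to compound for the stated time. Alamar Blue was then added, followed by 4–6 h incubation at 37 °C in the dark. Fluorescence was read at excitation 544 nm and emission 590 nm. Medium-plus-dye background was subtracted, and untreated cells were set as 100% viability. Readings were in triplicate on two independent days.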
# [4] = Antiproliferative activity against human MUTU-I cells after 24 hrs by alamar blue assay
# HL-60 [5] = assay: Antiproliferative activity against human HL60 cells after 24 hrs by alamar blue assay; type: functional, cell-based; settings: HL-60, 24 h
# [6] = molecular target: Sodium-dependent serotonin transporter (Rattus norvegicus) (UniProt P31652); assay: Inhibition of [3H]5-HT reuptake at rat SERT expressed in HEK293 cells at 100 uM after 2 mins by liquid scintillation counting; type: cell-based
# [7] = molecular target: Sodium-dependent serotonin transporter (Rattus norvegicus) (UniProt P31652); assay: Inhibition of [3H]5-HT reuptake at rat SERT expressed in HEK293 cells at 1 uM after 2 mins by liquid scintillation counting; type: cell-based
# [8] = molecular target: Sodium-dependent serotonin transporter (Rattus norvegicus) (UniProt P31652); assay: Inhibition of [3H]5-HT reuptake at rat SERT expressed in HEK293 cells assessed as serotonin reuptake at 10 uM after 2 mins by liquid scintillation counting; type: cell-based; design: scale not given: the % may be the effect or the level left
# Procedure, shortened: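 HEK293 TREx cells stably carrying rat SERT-FLAG were plated on poly-L-lysine, and expression was induced with tetracycline for 24 h. Cells were washed in TB buffer (10 mM HEPES, 150 mM NaCl, 2 mM KCl, 1 mM CaCl₂, 1 mM MgCl₂) and preincubated with compound for 5 min at 37 °C. [³H]5-HT (~1 Ci/mmol) uptake then ran 2 min at room temperature. Uptake was stopped with cold paroxetine-containing buffer, and cells were lysed in 2% SDS and counted by scintillation. Paroxetine-defined non-specific uptake was subtracted, and untreated cells were set as 100% reuptake.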
# [9] = molecular target: Sodium-dependent noradrenaline transporter (Homo sapiens, UniProt P23975); assay: Inhibition of human noradrenaline transporter
# [10] = molecular target: Sodium-dependent dopamine transporter (Homo sapiens, UniProt Q01959); assay: Inhibition of human dopamine transporter
# HEK293 [11] = assay: Cytotoxicity against human HEK293 cells at 1 uM after 48 hrs by neutral red assay; type: cell-based; settings: hek293, 48 h; procedure, shortened: as §1
# [12] = molecular target: T2, Sodium-dependent serotonin transporter (Homo sapiens, UniProt P31645); assay: Induction of human SERT-dependent cytotoxicity in SERT expressing HEK293 cells at 1 uM after 48 hrs by neutral red assay; type: cell-based; procedure, shortened: as §1
# Target sequence in this assay (P31645 whole entry, looked up): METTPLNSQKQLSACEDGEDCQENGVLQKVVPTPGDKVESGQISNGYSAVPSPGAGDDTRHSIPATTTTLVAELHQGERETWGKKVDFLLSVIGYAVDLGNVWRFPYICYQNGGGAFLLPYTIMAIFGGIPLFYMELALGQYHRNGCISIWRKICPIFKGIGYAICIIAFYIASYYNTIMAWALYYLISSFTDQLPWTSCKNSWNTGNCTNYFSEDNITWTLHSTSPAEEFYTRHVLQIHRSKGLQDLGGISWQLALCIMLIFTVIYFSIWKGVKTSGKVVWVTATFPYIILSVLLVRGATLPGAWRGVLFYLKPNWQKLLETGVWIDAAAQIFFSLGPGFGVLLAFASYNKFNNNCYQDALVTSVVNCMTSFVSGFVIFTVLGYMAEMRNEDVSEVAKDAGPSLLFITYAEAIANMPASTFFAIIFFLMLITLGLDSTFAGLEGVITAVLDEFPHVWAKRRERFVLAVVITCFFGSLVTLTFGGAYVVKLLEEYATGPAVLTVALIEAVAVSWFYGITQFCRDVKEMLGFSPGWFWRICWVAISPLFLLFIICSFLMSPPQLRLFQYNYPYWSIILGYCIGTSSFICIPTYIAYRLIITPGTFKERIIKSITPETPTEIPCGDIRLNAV
# [13] = molecular target: T2, Sodium-dependent serotonin transporter; assay: Inhibition of [3H]5-HT uptake at SERT
# Target sequence in this assay (P31645 whole entry): as the sequence (P31645 whole entry, looked up) above
# [14] = molecular target: T2, Sodium-dependent serotonin transporter; assay: Inhibition of [3H]5-HT uptake at human SERT expressed in HEK293 cells after 10 mins by scintillation counting; type: cell-based
# Target sequence in this assay (P31645 whole entry): as the sequence (P31645 whole entry, looked up) above
# Rattus norvegicus [15] = species: Rattus norvegicus; assay: Selectivity ratio of IC50 for DAT in rat brain synaptosome to IC50 for SERT in rat brain synaptosome; type: tissue-based
# Rattus norvegicus [16] = species: Rattus norvegicus; assay: Selectivity ratio of IC50 for NET in rat brain synaptosome to IC50 for SERT in rat brain synaptosome; type: tissue-based
# [17] = molecular target: T1, Sodium-dependent serotonin transporter; assay: Inhibition of [3H]5-HT uptake at SERT in rat brain synaptosome; type: tissue-based
# [18] = molecular target: Sodium-dependent serotonin transporter (Rattus norvegicus) (UniProt P31652); assay: Inhibition of [3H]5-HT reuptake at rat SERT expressed in HEK293 cells assessed as serotonin reuptake at 100 uM after 2 mins by liquid scintillation counting; type: cell-based; design: scale not given: the % may be the effect or the level left
# [19] = molecular target: Sodium-dependent serotonin transporter (Rattus norvegicus) (UniProt P31652); assay: Inhibition of [3H]5-HT reuptake at rat SERT expressed in HEK293 cells assessed as serotonin reuptake at […] after 2 mins by liquid scintillation counting; type: cell-based; design: scale not given: the % may be the effect or the level left
# DG-75 [20] = assay: Induction of apoptosis in human DG75 cells after 72 hrs by annexin V-propidium iodide staining-based FACS analysis; type: functional, cell-based; settings: DG-75, 72 h
# [21] = Induction of apoptosis in human MUTU-I cells after 24 hrs by annexin V-propidium iodide staining-based FACS analysis; type: functional, cell-based
# HL-60 [22] = assay: Induction of apoptosis in human HL60 cells after 24 hrs by annexin V-propidium iodide staining-based FACS analysis; type: functional, cell-based; settings: HL-60, 24 h
# DG-75 [23] = assay: Induction of apoptosis in human DG75 cells at 50 uM after 72 hrs by annexin V-propidium iodide staining-based FACS analysis; type: functional
# [24] = Induction of apoptosis in human MUTU-I cells at 50 uM after 24 hrs by annexin V-propidium iodide staining-based FACS analysis; type: functional
# HL-60 [25] = assay: Induction of apoptosis in human HL60 cells at 50 uM after 24 hrs by annexin V-propidium iodide staining-based FACS analysis; type: functional
# PBMC [26] = assay: Cytotoxicity against human PBMC at 10 uM after 24 hrs by alamar blue assay; type: cell-based
# Procedure, shortened: (§2)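 PBMCs from a healthy donor, separated on Ficoll and resuspended in IMDM with FCS and penicillin/streptomycin. Seeded at 1–5 × 10⁴ cells/200 µl and treated 24 h. Alamar Blue added, fluorescence read at ex 544/em 590 nm, background subtracted, untreated cells = 100% viability. Mean + S.E.M.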
# PBMC [27] = assay: Cytotoxicity against human PBMC at 50 uM after 24 hrs by alamar blue assay; type: cell-based; procedure, shortened: as §2
# T1 sequence (P31652 whole entry): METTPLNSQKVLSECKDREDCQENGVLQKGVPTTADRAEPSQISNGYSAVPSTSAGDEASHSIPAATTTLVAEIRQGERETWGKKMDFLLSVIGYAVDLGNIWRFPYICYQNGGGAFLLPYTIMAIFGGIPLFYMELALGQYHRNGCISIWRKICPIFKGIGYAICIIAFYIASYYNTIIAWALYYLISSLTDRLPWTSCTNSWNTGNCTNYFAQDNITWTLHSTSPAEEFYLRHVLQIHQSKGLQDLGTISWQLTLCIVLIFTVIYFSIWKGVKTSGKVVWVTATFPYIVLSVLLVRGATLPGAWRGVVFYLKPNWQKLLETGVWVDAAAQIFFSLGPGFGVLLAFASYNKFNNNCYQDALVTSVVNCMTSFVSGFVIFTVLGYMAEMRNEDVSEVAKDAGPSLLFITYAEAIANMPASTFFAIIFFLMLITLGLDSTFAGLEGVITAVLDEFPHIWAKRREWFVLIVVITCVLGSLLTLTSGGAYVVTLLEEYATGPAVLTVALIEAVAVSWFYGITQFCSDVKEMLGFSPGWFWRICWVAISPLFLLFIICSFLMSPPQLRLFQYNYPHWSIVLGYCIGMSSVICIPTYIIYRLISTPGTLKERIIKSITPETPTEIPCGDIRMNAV
# Sequence of Sodium-dependent serotonin transporter (Rattus norvegicus) (P31652 whole entry): as above
# Sequence of Sodium-dependent dopamine transporter (Q01959 whole entry): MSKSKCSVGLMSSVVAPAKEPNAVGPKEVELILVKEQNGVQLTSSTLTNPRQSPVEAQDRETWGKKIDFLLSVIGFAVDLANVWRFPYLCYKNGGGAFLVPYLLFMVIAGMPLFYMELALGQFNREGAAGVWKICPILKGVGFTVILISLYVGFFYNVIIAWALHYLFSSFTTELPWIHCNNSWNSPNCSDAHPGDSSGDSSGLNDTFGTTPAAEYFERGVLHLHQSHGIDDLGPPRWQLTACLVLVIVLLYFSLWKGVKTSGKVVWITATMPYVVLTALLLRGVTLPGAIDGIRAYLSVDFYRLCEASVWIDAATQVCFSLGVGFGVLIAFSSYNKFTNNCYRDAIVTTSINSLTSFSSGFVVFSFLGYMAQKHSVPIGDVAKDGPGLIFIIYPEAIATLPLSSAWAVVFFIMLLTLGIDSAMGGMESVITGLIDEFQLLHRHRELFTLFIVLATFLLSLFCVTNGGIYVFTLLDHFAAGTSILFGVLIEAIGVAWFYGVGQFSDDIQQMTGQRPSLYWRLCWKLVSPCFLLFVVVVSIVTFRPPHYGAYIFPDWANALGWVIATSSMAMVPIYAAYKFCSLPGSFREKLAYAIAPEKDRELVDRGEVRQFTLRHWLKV
# Sequence of Sodium-dependent noradrenaline transporter (P23975 whole entry): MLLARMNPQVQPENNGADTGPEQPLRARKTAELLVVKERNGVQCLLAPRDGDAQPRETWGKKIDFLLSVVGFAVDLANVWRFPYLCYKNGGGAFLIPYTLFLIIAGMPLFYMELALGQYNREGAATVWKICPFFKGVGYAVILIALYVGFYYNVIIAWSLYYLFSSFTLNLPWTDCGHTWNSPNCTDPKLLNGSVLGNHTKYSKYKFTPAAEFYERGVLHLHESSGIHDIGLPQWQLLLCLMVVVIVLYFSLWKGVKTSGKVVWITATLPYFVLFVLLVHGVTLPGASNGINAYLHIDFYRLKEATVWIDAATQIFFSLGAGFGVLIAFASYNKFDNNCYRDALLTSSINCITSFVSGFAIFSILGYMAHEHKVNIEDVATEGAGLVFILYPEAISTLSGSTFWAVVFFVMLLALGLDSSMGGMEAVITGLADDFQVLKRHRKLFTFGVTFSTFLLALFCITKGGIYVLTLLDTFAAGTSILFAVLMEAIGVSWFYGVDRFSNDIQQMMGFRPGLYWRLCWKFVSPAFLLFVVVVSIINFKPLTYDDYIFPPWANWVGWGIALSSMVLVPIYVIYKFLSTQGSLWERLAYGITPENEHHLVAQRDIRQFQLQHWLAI
SMILES,IC50 [1] [µM],EC50 (HEK293 [2]; read-out: pEC50 (converted)) [µM],EC50 (SH-SY5Y; read-out: pEC50 (converted)) [µM],also measured
COCCNC(C)Cc1ccc(SC)cc1 (stereo not drawn),3.58,22.9,1350,–
C#CCNC(CC)Cc1ccc(SC)cc1 (stereo not drawn),0.399,20.4,394,–
CCSc1ccc(CC(CC)N(C)O)cc1 (stereo not drawn),2,51.3,209,–
C#CCNC(C)Cc1ccc(SC)cc1 (stereo not drawn),0.688,24.5,2340,–
CCCNC(CC)Cc1ccc(SC)cc1 (stereo not drawn),0.621,303,3020,–
CC(=O)O[C@H]1C(=O)[C@@]2(C)[C@H]([C@H](OC(=O)c3ccccc3)[C@]3(O)C[C@H](OC(=O)[C@H](O)[C@@H](NC(=O)c4ccccc4)c4ccccc4)C(C)=C1C3(C)C)[C@]1(OC(C)=O)CO[C@@H]1C[C@@H]2O [PACLITAXEL],–,–,–,IC50 (DG-75 [3]): 0.01 µM; IC50 [4]: 0.01 µM; IC50 (HL-60 [5]): 4 ng/mL
CNC(C)Cc1ccc(SC)cc1 (stereo not drawn),0.417,19.5,1550,–
CCSc1ccc(CC(C)NC)cc1 (stereo not drawn),0.724,7.59,282,–
CCC(Cc1ccc(SC)cc1)NCCOC (stereo not drawn),2.82,16.2,3890,–
CC(N)Cc1ccc(SCCN(C)C)cc1 (stereo not drawn),43.3,8.71,240,EC50 (SH-SY5Y; read-out: EC50): 1 µM
CCSc1ccc(CC(C)N(C)O)cc1 (stereo not drawn),1.57,12.3,43.7,–
CC(N)Cc1ccc(SC(C)(C)C)cc1 (stereo not drawn),–,7.24,20.4,EC50 (SH-SY5Y; read-out: EC50): 1 µM; inhibition [6]: 100%
CCC(Cc1ccc(SC)cc1)NO (stereo not drawn),0.598,8.51,31.6,–
CCNC(CC)Cc1ccc(SC)cc1 (stereo not drawn),0.823,10,151,–
CCC(N)Cc1ccc(SC)cc1 (stereo not drawn),0.611,14.8,437,–
CCSc1ccc(CC(CC)NC)cc1 (stereo not drawn),–,–,–,inhibition [7]: 26%; EC50 (HEK293 [2]; read-out: EC50): > 100 µM
CSc1ccc(CC(C)NC(C)C)cc1 (stereo not drawn),1.85,30.9,1950,–
CSc1ccc(CC(C)N(C)C)cc1 (stereo not drawn),0.52,20,1860,–
CCCCCSc1ccc(C(N)CC)cc1 (stereo not drawn),–,2690,> 10000,Activity [8]: 65%
CSc1ccc(CC(C)NCCO)cc1 (stereo not drawn),0.868,10,2290,–
CC(N)Cc1ccc2c(c1)OCO2 (stereo not drawn) [TENAMFETAMINE],0.996,324,> 10000,IC50 [9]: 0.266 µM; IC50 [10]: 0.89 µM
CSc1ccc(CC(C)N)cc1 (stereo not drawn) [4-METHYLTHIOAMPHETAMINE],0.207,18.6,608,EC50 (SH-SY5Y; read-out: EC50): 1 µM; Activity (HEK293 [11]): Toxic; Activity [12]: Active; IC50 [13]: 0.074 µM; IC50 [9]: 2.38 µM; IC50 [10]: 3.07 µM; Ki [14]: 0.45 µM; Ratio IC50 (Rattus norvegicus [15]): 3070; Ratio IC50 (Rattus norvegicus [16]): 2370

SMILES,IC50 [1] [µM],EC50 (HEK293 [2]; read-out: pEC50 (converted)) [µM],EC50 (SH-SY5Y; read-out: pEC50 (converted)) [µM],also measured
C=CCNC(C)Cc1ccc(SC)cc1 (stereo not drawn),0.524,15.5,123,–
CONC(C)Cc1ccc(SC)cc1 (stereo not drawn),0.664,11,2450,–
CCNC(CC)Cc1ccc(SCC)cc1 (stereo not drawn),1.8,251,245,–
CSc1ccc(CC(C)NC2CC2)cc1 (stereo not drawn),0.702,18.6,372,–
COc1ccc(CC(C)N)cc1 (stereo not drawn) [PARA-METHOXYAMPHETAMINE],0.173,457,> 10000,–
CCNC(C)Cc1ccc(SCC)cc1 (stereo not drawn),0.478,6.31,302,–
CSc1ccc(CC(C)NO)cc1 (stereo not drawn),0.436,38,575,–
CC(N)Cc1ccc(Cl)cc1 (stereo not drawn),–,–,–,IC50 [17]: 0.182 µM; IC50 [9]: 0.207 µM; IC50 [10]: 0.424 µM
CCC(Cc1ccc(SC)cc1)NC1CC1 (stereo not drawn),0.872,10.7,> 10000,–
CCNC(C)Cc1ccc(SC)cc1 (stereo not drawn),0.963,16.2,1860,–
CCSc1ccc(CC(C)NO)cc1 (stereo not drawn),0.625,32.4,708,–
CSc1ccc(CC(C)N(C)O)cc1 (stereo not drawn),1.87,24,229,–
CCSc1ccc(CC(C)N)cc1 (stereo not drawn),1.4,15.1,64.6,EC50 (SH-SY5Y; read-out: EC50): 1 µM
CC(N)Cc1ccc(S(C)(=O)=O)cc1 (stereo not drawn),–,> 10000,> 10000,Activity [18]: 100%; Activity [19]: 100%
CCSc1ccc(CC(CC)NO)cc1 (stereo not drawn),1.45,11.5,1820,–
CNC(C)Cc1ccc2c(c1)OCO2 (stereo not drawn) [MIDOMAFETAMINE],1.06,245,> 10000,IC50 [13]: 0.425 µM; IC50 [9]: 0.405 µM; IC50 [10]: 1.44 µM
CCC(Cc1ccc(SC)cc1)NC (stereo not drawn),0.437,50.1,832,–
CC(N)Cc1ccc(SCc2ccccc2)cc1 (stereo not drawn),0.679,2.95,19.5,EC50 (SH-SY5Y; read-out: EC50): 1 µM
CCC(Cc1ccc(SC)cc1)NC(C)C (stereo not drawn),1.94,17.4,339,–
CCSc1ccc(CC(N)CC)cc1 (stereo not drawn),1.29,5.13,53.7,–
CCC(N)c1ccc(SC)cc1 (stereo not drawn),> 25,3.16,19.5,EC50 (DG-75 [20]): 33.8 µM; EC50 [21]: 21 µM; EC50 (HL-60 [22]): 29.5 µM; Activity (DG-75 [23]): 40%; Activity [24]: 40%; Activity (HL-60 [25]): 40%; Activity (PBMC [26]): Non-toxic; Activity (PBMC [27]): Non-toxic
CON(C)C(C)Cc1ccc(SC)cc1 (stereo not drawn),25.1,525,> 10000,–
